According to ChEMBL document CHEMBL1154633, “Synthesis and biological evaluation of 2-alkynyl-N6-methyl-5'-N-methylcarboxamidoadenosine derivatives as potent and highly selective agonists for the human adenosine A3 receptor” (J Med Chem, 2009):
Calls of active or inactive are those of the source. The rule behind the calls is not given here.

How the values were obtained:
[1] = molecular target: T1, Adenosine receptor A3 (Homo sapiens, UniProt P0DMS8); assay: Agonist activity at human recombinant adenosine A3 receptor expressed in CHO cells assessed as nonradiaoactive DELFIA Eu-GTP binding treated for 15 mins before addition of Eu-GTP measured after 45 mins by time-resolved fluorometric method; format: cell-based
T1 sequence (P0DMS8 whole entry): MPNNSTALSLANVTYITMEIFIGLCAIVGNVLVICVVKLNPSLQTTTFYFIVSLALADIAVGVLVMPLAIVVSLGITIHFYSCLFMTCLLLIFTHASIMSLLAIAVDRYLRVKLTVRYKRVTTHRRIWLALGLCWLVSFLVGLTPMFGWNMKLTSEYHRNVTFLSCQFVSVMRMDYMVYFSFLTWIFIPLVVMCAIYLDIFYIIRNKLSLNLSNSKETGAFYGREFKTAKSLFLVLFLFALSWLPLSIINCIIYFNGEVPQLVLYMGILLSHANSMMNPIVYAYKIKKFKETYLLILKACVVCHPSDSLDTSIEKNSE

[2] = molecular target: T1, Adenosine receptor A3; assay: Displacement of [3H]NECA from human recombinant adenosine A3 receptor expressed in CHO cells; format: cell-based
Outline: (§1)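 Competition binding in 96-well microplates with radioligand [3H]NECA on CHO cells stably transfected with human recombinant A2AR or A3R. Ki of unlabeled compound from displacement of specific binding, with 95% confidence intervals.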

[3] = molecular target: Adenosine receptors; A1 & A3 (Homo sapiens) (UniProt P30542+P0DMS8); assay: Selectivity ratio of Ki for human recombinant adenosine A1 receptor to Ki for human recombinant adenosine A3 receptor
Outline: (§2)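 Selectivity is Ki at human A1R (displacement of [3H]CCPA) or at human A2AR (displacement of [3H]NECA) divided by Ki at human A3R (displacement of [3H]NECA). All receptors stably expressed in CHO cells, competition experiments in 96-well microplates.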

[4] = molecular target: T2, Adenosine receptor A1 (Homo sapiens, UniProt P30542); assay: Displacement of [3H]CCPA from human recombinant adenosine A1 receptor expressed in CHO cells; format: cell-based
T2 sequence (P30542 whole entry): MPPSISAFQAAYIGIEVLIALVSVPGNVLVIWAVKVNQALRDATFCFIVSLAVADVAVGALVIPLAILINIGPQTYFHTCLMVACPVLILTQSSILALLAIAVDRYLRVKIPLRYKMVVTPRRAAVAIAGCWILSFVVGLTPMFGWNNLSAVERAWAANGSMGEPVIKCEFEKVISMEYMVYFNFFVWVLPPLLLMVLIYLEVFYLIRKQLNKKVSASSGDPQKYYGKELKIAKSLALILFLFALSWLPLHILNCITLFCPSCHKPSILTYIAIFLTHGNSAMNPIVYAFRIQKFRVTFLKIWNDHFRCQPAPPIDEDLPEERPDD

[5] = molecular target: T3, Adenosine receptor A3 (Homo sapiens) (UniProt P0DMS8); assay: Ratio of Cl-IBMECA EC50 to compound EC50 for human recombinant adenosine A3 receptor expressed in CHO cells; format: cell-based
T3 sequence (whole entry): T1 sequence (P0DMS8 whole entry)

[6] = molecular target: Adenosine receptor A2a (Homo sapiens, UniProt P29274); assay: Displacement of [3H]NECA from human recombinant adenosine A2A receptor expressed in CHO cells; format: cell-based; outline: as §1
[7] = organism: Homo sapiens; assay: Selectivity ratio of Ki for human recombinant adenosine A2A receptor to Ki for human recombinant adenosine A3 receptor; outline: as §2
[8] = molecular target: T3, Adenosine receptor A3 (Homo sapiens); assay: Agonist activity at human recombinant adenosine A3 receptor expressed in CHO cells assessed as nonradiaoactive DELFIA Eu-GTP binding treated for 15 mins before addition of Eu-GTP measured after 45 mins by time-resolved fluorometric method in presence of increasing saponin concentration; format: cell-based
[9] = molecular target: T3, Adenosine receptor A3 (Homo sapiens); assay: Agonist activity at human recombinant adenosine A3 receptor expressed in CHO cells assessed as nonradiaoactive DELFIA Eu-GTP binding treated for 15 mins before addition of Eu-GTP measured after 45 mins by time-resolved fluorometric method relative to Cl-IBMECA; format: cell-based; design: concentration or dose not given beside the values

Chain of Adenosine receptor A2a (P29274 whole entry): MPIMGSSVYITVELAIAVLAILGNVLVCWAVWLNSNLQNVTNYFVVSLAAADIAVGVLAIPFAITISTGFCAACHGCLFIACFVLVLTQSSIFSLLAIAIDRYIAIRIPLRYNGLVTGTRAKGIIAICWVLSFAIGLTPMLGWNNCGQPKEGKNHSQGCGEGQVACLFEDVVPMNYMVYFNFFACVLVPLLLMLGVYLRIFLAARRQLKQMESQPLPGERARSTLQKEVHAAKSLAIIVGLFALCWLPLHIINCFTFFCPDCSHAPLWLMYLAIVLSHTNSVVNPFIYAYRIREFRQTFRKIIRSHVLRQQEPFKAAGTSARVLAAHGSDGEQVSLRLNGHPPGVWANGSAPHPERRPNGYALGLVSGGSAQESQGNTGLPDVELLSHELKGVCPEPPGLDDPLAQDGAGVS

Compound	EC50 [1] [nM]	Ki [2] [nM]	Ratio Ki [3]	Ki [4] [nM]	Ratio EC50 [5]	Ki [6] [nM]	Ratio Ki [7]	Activity [8]	Activity [9] [%]
CNC(=O)[C@H]1O[C@@H](n2cnc3c(NOC)nc(C#Cc4ccc(F)cc4)nc32)[C@H](O)[C@@H]1O	210		1600				9800	inactive	100
CONc1nc(C#Cc2ccccn2)nc2c1ncn2[C@@H]1O[C@H](CO)[C@@H](O)[C@H]1O									9
CNC(=O)[C@H]1O[C@@H](n2cnc3c(NC)nc(C#Cc4ccc(F)cc4)nc32)[C@H](O)[C@@H]1O	190	0.43	12500	5310		12700	29500	inactive	100
CNC(=O)[C@H]1O[C@@H](n2cnc3c(NCc4ccc(I)cc4)nc(Cl)nc32)[C@H](O)[C@@H]1O	363								
CNc1nc(C#Cc2ccccc2)nc2c1ncn2[C@@H]1O[C@H](CO)[C@@H](O)[C@H]1O	290		500				2500		65
CONc1nc(C#Cc2ccccc2)nc2c1ncn2[C@@H]1O[C@H](CO)[C@@H](O)[C@H]1O	320	3.8	300				1100		55

Second part, the compound after the results:

EC50 [1] [nM]	Ki [2] [nM]	Ratio Ki [3]	Ki [4] [nM]	Ratio EC50 [5]	Ki [6] [nM]	Ratio Ki [7]	Activity [8]	Activity [9] [%]	Compound
46	0.4	22000	8740	7	24300	61000	inactive	100	CNC(=O)[C@H]1O[C@@H](n2cnc3c(NC)nc(C#Cc4ccccn4)nc32)[C@H](O)[C@@H]1O
151	0.44	76500	32800		41700	97000	inactive	100	CNC(=O)[C@H]1O[C@@H](n2cnc3c(NC)nc(C#Cc4ccccc4)nc32)[C@H](O)[C@@H]1O
120		4800				8600	inactive	100	CNC(=O)[C@H]1O[C@@H](n2cnc3c(NOC)nc(C#Cc4ccccc4)nc32)[C@H](O)[C@@H]1O
52		3600		7		16400	inactive	100	CNC(=O)[C@H]1O[C@@H](n2cnc3c(NOC)nc(C#Cc4ccccn4)nc32)[C@H](O)[C@@H]1O
